Results as given in ChEMBL document CHEMBL5724801, “EUbOPEN Chemogenomics Library - Multiplex” (2024).
Where “and” joins values, the source holds several entries; their conditions need not be identical. Equal entries are not always repeated.

Tests used:
Fibroblast = assay: Multiplex assay against human fibroblast; type: toxicity, cell-based
In short: (§1)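 Imaging took place on a CQ1 microscope at 37°C and 5% CO2 once compound had been added to live cells stained at seeding with Hoechst33342, BioTracker Green Microtubule Cytoskeleton Dye, MitoTracker Red and Annexin V Alexa Fluor 680. CellPathfinder machine-learning gating classed cells as Hoechst high-intensity objects or normal cells, classed normal cells as having healthy, pyknosed or fragmented nuclei, and classed pyknosed cells as mitotic or apoptotic. Tubulin, mitochondrial-mass and membrane-permeability phenotypes are per cents of the healthy-nucleus cells.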

U2OS = assay: Multiplex assay against U2OS; type: toxicity, cell-based; settings: human; in short: as §1
[1] = 24 h, 10 µM, compound concentration 10 uM
[2] = 48 h, 1 µM, compound concentration 1 uM
[3] = 48 h, 10 µM, compound concentration 10 uM
[4] = 12 h, 1 µM, compound concentration 1 uM
[5] = 12 h, 10 µM, compound concentration 10 uM
[6] = 24 h, 1 µM, compound concentration 1 uM

## O=C(NCCNCC(O)COc1ccc(O)cc1)N1CCOCC1.O=C(NCCNCC(O)COc1ccc(O)cc1)N1CCOCC1.O=C(O)/C=C/C(=O)O (stereo not drawn) [XAMOTEROL FUMARATE]
Fibroblast; [1]
  Population Apoptotic (%): 62% and 42%
  Population Fragmented Nuclei (%): 20% and 34%
  Population Healthy Nuclei (%): 67% and 54%
  Population Hoechst High Intensity Objects (%): 1%
  Population Membrane Permeable-Phenotype (%): 0% and 5%
  Population Mitochondria Different-Phenotype (%): 0% and 8%
  Population Mitotic Cells (%): 37% and 57%
  Population Normal (%): 98%
  Population Pyknosed Nuclei (%): 12% and 11%
  Population Tubulin-Different-Phenotype (%): 31% and 41%
  Total Cell Count: 135 and 172
Fibroblast; [2]
  Population Apoptotic (%): 65% and 40%
  Population Fragmented Nuclei (%): 27% and 42%
  Population Healthy Nuclei (%): 57% and 46%
  Population Hoechst High Intensity Objects (%): 1% and 2%
  Population Membrane Permeable-Phenotype (%): 1% and 7%
  Population Mitochondria Different-Phenotype (%): 2% and 4%
  Population Mitotic Cells (%): 35% and 60%
  Population Normal (%): 98% and 97%
  Population Pyknosed Nuclei (%): 15% and 10%
  Total Cell Count: 131 and 140
Fibroblast; [3]
  Population Apoptotic (%): 56% and 52%
  Population Fragmented Nuclei (%): 25% and 33%
  Population Healthy Nuclei (%): 62% and 54%
  Population Hoechst High Intensity Objects (%): 4% and 3%
  Population Membrane Permeable-Phenotype (%): 1% and 6%
  Population Mitochondria Different-Phenotype (%): 3% and 4%
  Population Mitotic Cells (%): 43% and 47%
  Population Normal (%): 95% and 96%
  Population Pyknosed Nuclei (%): 11%
  Population Tubulin-Different-Phenotype (%): 33% and 48%
  Total Cell Count: 144 and 157
U2OS; [4]
  Population Apoptotic (%): 71% and 83%
  Population Fragmented Nuclei (%): 27% and 19%
  Population Healthy Nuclei (%): 66% and 68%
  Population Hoechst High Intensity Objects (%): 2% and 3%
  Population Membrane Permeable-Phenotype (%): 6% and 13%
  Population Mitochondria Different-Phenotype (%): 1%
  Population Mitotic Cells (%): 28% and 16%
  Population Normal (%): 97% and 96%
  Population Pyknosed Nuclei (%): 5% and 11%
  Population Tubulin-Different-Phenotype (%): 2% and 5%
  Total Cell Count: 265 and 110
U2OS; [5]
  Population Apoptotic (%): 92% and 100%
  Population Fragmented Nuclei (%): 28% and 15%
  Population Healthy Nuclei (%): 60% and 73%
  Population Hoechst High Intensity Objects (%): 0% and 4%
  Population Membrane Permeable-Phenotype (%): 6% and 4%
  Population Mitochondria Different-Phenotype (%): 2% and 3%
  Population Mitotic Cells (%): 7% and 0%
  Population Normal (%): 99% and 95%
  Population Pyknosed Nuclei (%): 11%
  Population Tubulin-Different-Phenotype (%): 4% and 7%
  Total Cell Count: 239 and 118
U2OS; [6]
  Population Apoptotic (%): 85% and 80%
  Population Fragmented Nuclei (%): 24% and 18%
  Population Healthy Nuclei (%): 68% and 69%
  Population Hoechst High Intensity Objects (%): 0% and 1%
  Population Membrane Permeable-Phenotype (%): 5% and 10%
  Population Mitochondria Different-Phenotype (%): 0% and 4%
  Population Mitotic Cells (%): 15% and 20%
  Population Normal (%): 99% and 98%
  Population Pyknosed Nuclei (%): 6% and 11%
  Population Tubulin-Different-Phenotype (%): 1% and 5%
  Total Cell Count: 312 and 129
U2OS; [1]
  Population Apoptotic (%): 89% and 78%
  Population Fragmented Nuclei (%): 22% and 16%
  Population Healthy Nuclei (%): 66% and 70%
  Population Hoechst High Intensity Objects (%): 1%
  Population Membrane Permeable-Phenotype (%): 6%
  Population Mitochondria Different-Phenotype (%): 2%
  Population Mitotic Cells (%): 10% and 21%
  Population Normal (%): 98%
  Population Pyknosed Nuclei (%): 10% and 12%
  Population Tubulin-Different-Phenotype (%): 2% and 6%
  Total Cell Count: 270 and 152
U2OS; [2]
  Population Apoptotic (%): 90% and 91%
  Population Fragmented Nuclei (%): 18% and 23%
  Population Healthy Nuclei (%): 75% and 62%
  Population Hoechst High Intensity Objects (%): 1% and 2%
  Population Membrane Permeable-Phenotype (%): 4% and 6%
  Population Mitochondria Different-Phenotype (%): 2% and 3%
  Population Mitotic Cells (%): 9% and 8%
  Population Normal (%): 98% and 97%
  Population Pyknosed Nuclei (%): 6% and 13%
  Population Tubulin-Different-Phenotype (%): 2% and 4%
  Total Cell Count: 472 and 171
U2OS; [3]
  Population Apoptotic (%): 89% and 94%
  Population Fragmented Nuclei (%): 18% and 17%
  Population Healthy Nuclei (%): 68% and 73%
  Population Hoechst High Intensity Objects (%): 1% and 2%
  Population Membrane Permeable-Phenotype (%): 2% and 4%
  Population Mitochondria Different-Phenotype (%): 1% and 4%
  Population Mitotic Cells (%): 10% and 5%
  Population Normal (%): 98% and 97%
  Population Pyknosed Nuclei (%): 12% and 9%
  Population Tubulin-Different-Phenotype (%): 2% and 6%
  Total Cell Count: 392 and 206
